Activity calls are given as the source filed them.
Tests used:
[1] = system: Mus musculus; assay: Anticonvulsant activity in CF1 albino mouse assessed as protection against maximal electroshock-induced seizure at 100 mg/kg, ip after 0.5 hrs; format: functional, organism-based
Summary of the method: (§1)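 Male CF-1 mice dosed ip as suspension in 0.5% methylcellulose. Corneal electrodes deliver 60 Hz alternating current, 50 mA for […], after a drop of 0.5% tetracaine HCl in 0.9% NaCl per eye. Protection means abolition of hindlimb tonic extension; scored as protected/tested, or ED50 with 95% confidence interval.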

[2] = system: Mus musculus; assay: Anticonvulsant activity in CF1 albino mouse assessed as protection against subcutaneous pentetrazole-induced seizure at 30 mg/kg, ip after 0.5 hrs; format: functional, organism-based
Summary of the method: (§2)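 Male CF-1 mice, ip in 0.5% methylcellulose; pentetrazole at CD97 (85 mg/kg) injected subcutaneously in a loose fold of neck skin. Observed 30 min; absence of even a threshold seizure (single clonic spasm lasting at least 5 s) counted as protection. Scored protected/tested, or ED50.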

[3] = system: Mus musculus; assay: Neurotoxicity in CF1 albino mouse at 100 mg/kg, ip after 4 hrs by rotarod test; format: toxicity, organism-based; settings: in vivo
Summary of the method: (§3)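 Rotarod neurotoxicity in male albino CF-1 mice dosed ip with compound suspended in 0.5% methylcellulose. Animal placed on a 1 inch diameter knurled plastic rod rotating at 6 rpm. Neurotoxicity scored when the animal falls off three times within 1 min. Readout is number of animals toxic/number tested at the stated time after dosing. TD50 with 95% confidence interval from the quantitative study.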

[4] = system: Mus musculus; assay: Neurotoxicity in CF1 albino mouse at 30 mg/kg, ip after 0.5 hrs by rotarod test; format: toxicity, organism-based; settings: in vivo; summary of the method: as §3
[5] = molecular target: Histamine H3 receptor (Homo sapiens, UniProt Q9Y5N1); assay: Displacement of [3H]-Nalpha-methylhistamine from human recombinant histamine H3 receptor expressed in HEK293 cells after 90 mins; format: cell-based
Histamine H3 receptor, sequence (Q9Y5N1 whole entry): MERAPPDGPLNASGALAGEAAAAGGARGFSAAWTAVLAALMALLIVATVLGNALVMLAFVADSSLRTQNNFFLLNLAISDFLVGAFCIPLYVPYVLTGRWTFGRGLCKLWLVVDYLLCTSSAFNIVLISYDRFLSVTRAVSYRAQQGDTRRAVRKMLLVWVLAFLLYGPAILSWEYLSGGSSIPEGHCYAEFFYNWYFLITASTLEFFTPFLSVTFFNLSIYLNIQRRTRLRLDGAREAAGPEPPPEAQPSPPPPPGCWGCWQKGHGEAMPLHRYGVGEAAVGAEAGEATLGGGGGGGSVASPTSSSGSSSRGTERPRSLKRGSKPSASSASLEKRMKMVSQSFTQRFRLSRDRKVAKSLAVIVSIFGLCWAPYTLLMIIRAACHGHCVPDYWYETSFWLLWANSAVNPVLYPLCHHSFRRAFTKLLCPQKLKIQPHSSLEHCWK

[6] = system: Mus musculus; assay: Anticonvulsant activity in CF1 albino mouse assessed as protection against subcutaneous pentetrazole-induced seizure at 30 mg/kg, ip after 4 hrs; format: functional, organism-based; summary of the method: as §2
[7] = system: Mus musculus; assay: Neurotoxicity in CF1 albino mouse at 30 mg/kg, ip after 4 hrs by rotarod test; format: toxicity, organism-based; settings: in vivo; summary of the method: as §3
[8] = system: Mus musculus; assay: Neurotoxicity in CF1 albino mouse assessed as death at 300 mg/kg, ip after 4 hrs by rotarod test; format: toxicity, organism-based; settings: in vivo
Summary of the method: (§4)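 Male albino CF-1 mice dosed ip with compound suspended in 0.5% methylcellulose, then placed on a 1-inch knurled plastic rod turning at 6 rpm. A fall three times within 1 min counted as neurotoxicity. Observations were made at 0.5 h and 4 h after dosing. Result given as animals showing toxicity per animals tested, with the kind of toxicity recorded.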

[9] = system: Mus musculus; assay: Anticonvulsant activity in CF1 albino mouse assessed as protection against maximal electroshock-induced seizure at 30 mg/kg, ip after 0.5 hrs; format: functional, organism-based; summary of the method: as §1
[10] = system: Mus musculus; assay: Anticonvulsant activity in CF1 albino mouse assessed as protection against subcutaneous pentetrazole-induced seizure at 100 mg/kg, ip after 0.5 hrs; format: functional, organism-based; summary of the method: as §2
[11] = system: Mus musculus; assay: Neurotoxicity in CF1 albino mouse assessed as death at 300 mg/kg, ip after 0.5 hrs by rotarod test; format: toxicity, organism-based; settings: in vivo; summary of the method: as §4
[12] = system: Mus musculus; assay: Anticonvulsant activity in CF1 albino mouse assessed as protection against subcutaneous pentetrazole-induced seizure at 100 mg/kg, ip after 4 hrs; format: functional, organism-based; summary of the method: as §2
[13] = system: Rattus norvegicus; assay: Anticonvulsant activity in Sprague-Dawley rat assessed as protection against pilocarpine-induced convulsive status epilepticus at 65 mg/kg, ip; format: functional, organism-based
Summary of the method: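 Male Sprague Dawley rats (150–180 g) dosed ip, pilocarpine 50 mg/kg ip given; compound dosed immediately at first behavioral Stage 3 seizure or 30 min later. Number protected from Racine Stage 3 or greater seizures recorded.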

[14] = system: Mus musculus; assay: Anticonvulsant activity in CF1 albino mouse assessed as protection against maximal electroshock-induced seizure at 30 mg/kg, ip after 4 hrs; format: functional, organism-based; summary of the method: as §1
[15] = system: Mus musculus; assay: Anticonvulsant activity in CF1 albino mouse assessed as protection against maximal electroshock-induced seizure at 100 mg/kg, ip after 4 hrs; format: functional, organism-based; summary of the method: as §1
[16] = system: Mus musculus; assay: Neurotoxicity in CF1 albino mouse at 3 mg/kg, ip after 0.5 hrs by rotarod test; format: toxicity, organism-based; settings: in vivo; summary of the method: as §3
[17] = system: Mus musculus; assay: Neurotoxicity in CF1 albino mouse assessed as unable to grasp rotarod, death and loss of righting reflux at 100 mg/kg, ip after 0.5 hrs by rotarod test; format: toxicity, organism-based; settings: in vivo; summary of the method: as §4
[18] = system: Mus musculus; assay: Neurotoxicity in CF1 albino mouse at 300 mg/kg, ip after 4 hrs by rotarod test; format: toxicity, organism-based; settings: in vivo; summary of the method: as §3
[19] = system: Mus musculus; assay: Neurotoxicity in CF1 albino mouse at 10 mg/kg, ip after 0.5 hrs by rotarod test; format: toxicity, organism-based; settings: in vivo
Summary of the method: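 Rotarod neurotoxicity in male CF-1 mice dosed ip as 0.5% methylcellulose suspension: mouse placed on 1 inch knurled rod rotating at 6 rpm; toxicity when the animal falls off three times within 1 min, with other signs noted. Scored as toxic/tested at 0.5 h and 4 h.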

[20] = system: Mus musculus; assay: Anticonvulsant activity in CF1 albino mouse assessed as protection against maximal electroshock-induced seizure at 10 mg/kg, ip after 0.5 hrs; format: functional, organism-based; summary of the method: as §1
[21] = system: Mus musculus; assay: Anticonvulsant activity in CF1 albino mouse assessed as protection against maximal electroshock-induced seizure at 3 mg/kg, ip after 0.5 hrs; format: functional, organism-based; summary of the method: as §1
[22] = system: Mus musculus; assay: Anticonvulsant activity in CF1 albino mouse assessed as protection against 6 Hz-psychomotor-induced seizure at 30 mg/kg, ip after 0.25 to 4 hrs; format: functional, organism-based
Summary of the method: (§5)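 Male CF-1 mice, ip suspension in 0.5% methylcellulose. Corneal stimulation 0.2 ms monopolar rectangular pulses at 6 Hz, 32 mA for 3 s via constant-current device; mice without minimal clonic phase seizure counted protected. Groups of four; read at 0.25, 0.5, 1, 2, 4 h; result as protected/tested.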

[23] = system: Mus musculus; assay: Neurotoxicity in CF1 albino mouse assessed as death at 100 mg/kg, ip after 0.5 hrs by rotarod test; format: toxicity, organism-based; settings: in vivo; summary of the method: as §4
[24] = system: Mus musculus; assay: Anticonvulsant activity in CF1 albino mouse assessed as protection against 6 Hz-psychomotor-induced seizure at 60 mg/kg, ip after 4 hrs; format: functional, organism-based; summary of the method: as §5
[25] = Neuroprotective activity in hippocampal slice (unknown origin) assessed as protection against NMDA-induced cell death using propidium iodide staining; format: functional; settings: Hippocampus
Summary of the method: (§6)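 Organotypic hippocampal slice cultures exposed to NMDA or kainic acid alone or with compound; propidium iodide in all wells; PI fluorescence intensity of slices, proportional to cell death, compared with excitotoxin-only slices; qualitative.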

[26] = Neuroprotective activity in hippocampal slice (unknown origin) assessed as protection against kainic acid-induced cell death using propidium iodide staining; format: functional; settings: Hippocampus; summary of the method: as §6
[27] = system: Mus musculus; assay: Neurotoxicity in CF1 albino mouse at 30 mg/kg, ip after 0.25 to 4 hrs by rotarod test; format: toxicity, organism-based; settings: in vivo; summary of the method: as §3
[28] = system: Mus musculus; assay: Neurotoxicity in CF1 albino mouse at 60 mg/kg, ip after 1 to 4 hrs by rotarod test; format: toxicity, organism-based; settings: in vivo; summary of the method: as §3

## Clc1cccc(OCCCCCCCN2CCCCC2)c1.O=C(O)C(=O)O
[1]
  Activity: inactive
[2]
  Activity: inactive
[3]
  Activity: Non-toxic
[4]
  Activity: Non-toxic
[5]
  Ki: 333 nM
[6]
  Activity: inactive
[7]
  Activity: Non-toxic
[8]
  Activity: Non-toxic
[9]
  Activity: inactive
[10]
  Activity: inactive
[11]
  Activity: Toxic
[12]
  Activity: inactive
[13]
  Activity: Active
[14]
  Activity: inactive
[15]
  Activity: inactive

## Clc1ccc(OCCCCCN2CCCCCC2)cc1.O=C(O)C(=O)O
[16]
  Activity: Non-toxic
[2]
  Activity: inactive
[17]
  Activity: Toxic
[3]
  Activity: Non-toxic
[4]
  Activity: Non-toxic
[18]
  Activity: Non-toxic
[5]
  Ki: 371 nM
[6]
  Activity: inactive
[7]
  Activity: Non-toxic
[19]
  Activity: Non-toxic
[9]
  Activity: Active
[10]
  Activity: inactive
[11]
  Activity: Toxic
[12]
  Activity: inactive
[20]
  Activity: inactive
[14]
  Activity: inactive
[21]
  Activity: inactive
[15]
  Activity: Active

## Clc1ccc(OCCCCCCN2CCCCC2)cc1.O=C(O)C(=O)O
[16]
  Activity: Non-toxic
[22]
  Activity: inactive
[2]
  Activity: inactive
[3]
  Activity: Non-toxic
[23]
  Activity: Toxic
[18]
  Activity: Non-toxic
[5]
  Ki: 265 nM
[6]
  Activity: inactive
[24]
  Activity: inactive
[7]
  Activity: Non-toxic
[19]
  Activity: Non-toxic
[9]
  Activity: Active
[11]
  Activity: Toxic
[20]
  Activity: inactive
[13]
  Activity: Active
[25]
  Activity: inactive
[14]
  Activity: inactive
[21]
  Activity: inactive
[26]
  Activity: inactive
[27]
  Activity: Non-toxic
[28]
  Activity: Non-toxic

— ChEMBL document CHEMBL3745596, “Chlorophenoxy aminoalkyl derivatives as histamine H(3)R ligands and antiseizure agents” (Bioorg Med Chem, 2016)
